This is an account of results in ChEMBL document CHEMBL3045217, “Factors affecting the synergy of thiabendazole, sodium bicarbonate, and heat to control postharvest green mold of citrus fruit” (J Agric Food Chem, 2008).

The structures appear in SMILES notation.

For data set [1], the system named is Penicillium digitatum. As to the kind of experiment: Fungicidal activity against TBZ-sensitive Penicillium digitatum infected Nova mandarins assessed as postharvest green mold incidence at 600 mg/L treated for 1 min at 20 degC at 20 hr after fungal conidial inoculation measured after 5 days of storage at 20 degC in presence of 0.5% SBC (water Rvb = 100%). Format: functional. In short, it runs like this: (§1)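 Fruit were surface-disinfected in 1 g/L hypochlorite for 30 s, rinsed, dried, then wounded twice equatorially (2 mm × 2 mm rod). Inoculation was a 1 min dip in P. digitatum conidia, 1 × 10^5 conidia/mL final. Fruit were held 20 h at 20 °C and 90% RH, dipped 1 min (SBC wt/vol), and air-dried. Storage was 20 °C, 90% RH. Decay incidence (% fruit with lesions) was scored at 5 d for mandarins and 7 d for oranges. Three replicates of 40 fruit were used; arcsin-transformed data were compared by LSD, p ≤ 0.05.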

Data set [2] concerns Penicillium digitatum. As to the kind of experiment: Fungicidal activity against Penicillium digitatum infected Valenica oranges assessed as fruit weight loss at 400 mg/L treated for 1 min at 40 degC postharvest at 20 hr after fungal conidial inoculation measured after 14 days of storage at 17 degC (water Rvb = 6.24%). Format: functional.
Data set [3] relates to Penicillium digitatum. Nature of the data set: Fungicidal activity against Penicillium digitatum infected Valenica oranges assessed as fruit weight loss at 600 mg/L treated for 1 min at 20 degC postharvest at 20 hr after fungal conidial inoculation measured after 21 days of storage at 17 degC in presence of 2% SBC (water Rvb = 11.89%). Format: functional.
For data set [4], the system named is Penicillium digitatum. Nature of the data set: Fungicidal activity against TBZ-resistant Penicillium digitatum infected Nova mandarins assessed as postharvest green mold incidence at 400 mg/L treated for 1 min at 40 degC at 20 hr after fungal conidial inoculation measured after 5 days of storage at 20 degC in presence of 0.5% SBC (water Rvb = 83.3%). It counts as functional.

Data set [5] deals with Penicillium digitatum. As to the kind of experiment: Fungicidal activity against Penicillium digitatum infected Valenica oranges assessed as fruit weight loss at 400 mg/L treated for 1 min at 40 degC postharvest at 20 hr after fungal conidial inoculation measured after 14 days of storage at 17 degC in presence of 0.5% SBC (water Rvb = 7.90%). Format: functional.
Data set [6] relates to Penicillium digitatum. As to the kind of experiment: Fungicidal activity against Penicillium digitatum infected Valenica oranges assessed as fruit weight loss at 400 mg/L treated for 1 min at 40 degC postharvest at 20 hr after fungal conidial inoculation measured after 7 days of storage at 17 degC (water Rvb = 3.42%). Format: functional.
The test system of data set [7] is Penicillium digitatum. As to the kind of experiment: Fungicidal activity against Penicillium digitatum infected Valenica oranges assessed as fruit weight loss at 200 mg/L treated for 1 min at 50 degC postharvest at 20 hr after fungal conidial inoculation measured after 7 days of storage at 17 degC (water Rvb = 3.23%). It counts as functional.
Data set [8] relates to Fruit. As to the kind of experiment: Drug residues in Citrus sinensis cvs. Valencia late (Valencia oranges) at 400 mg/L treated for 1 min at 40 degC postharvest measured immediately post-drug treatment by GC analysis. It counts as ADME. In short, it runs like this: (§2)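 'Valencia' oranges were dipped 1 min in TBZ at 600 mg/L (20 °C, ±0.5, 1 or 2% wt/vol SBC), 400 mg/L (40 °C, ±SBC) or 200 mg/L (50 °C, alone), then air-dried. They were sampled at 0, 10 and 20 days at 17 °C. Peel of five fruit was frozen, and 5 g of homogenate was extracted with ethyl acetate/hexane (1/1) plus NaCl. The extract was dried under N2, taken up in acetone and analysed by GC. Results are mg/kg on a whole-fruit basis.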

Data set [9] has as its system Fruit. Nature of the data set: Drug residues in Citrus sinensis cvs. Valencia late (Valencia oranges) at 600 mg/L treated for 1 min at 20 degC postharvest measured after 10 days of storage at 17 degC in presence of 2% SBC by GC analysis. Format: ADME. In outline:
as §2

For data set [10], the system named is Fruit. As to the kind of experiment: Drug residues in Citrus sinensis cvs. Valencia late (Valencia oranges) at 400 mg/L treated for 1 min at 40 degC postharvest measured after 10 days of storage at 17 degC in presence of 1% SBC by GC analysis. Format: ADME. In outline:
as §2

The subject of data set [11] is Penicillium digitatum. Nature of the data set: Fungicidal activity against Penicillium digitatum infected Valenica oranges assessed as fruit weight loss at 200 mg/L treated for 1 min at 50 degC postharvest at 20 hr after fungal conidial inoculation measured after 21 days of storage at 17 degC (water Rvb = 8.83%). It counts as functional.
The test system of data set [12] is Fruit. Nature of the data set: Drug residues in Citrus sinensis cvs. Valencia late (Valencia oranges) at 400 mg/L treated for 1 min at 40 degC postharvest measured after 20 days of storage at 17 degC by GC analysis. It counts as ADME. In short, it runs like this: as §2
In data set [13] the test system is Penicillium digitatum. As to the kind of experiment: Fungicidal activity against TBZ-sensitive Penicillium digitatum infected Nova mandarins assessed as postharvest green mold incidence at 600 mg/L treated for 1 min at 20 degC at 20 hr after fungal conidial inoculation measured after 5 days of storage at 20 degC (water Rvb = 100%). It counts as functional. In short, it runs like this: as §1

Consider `c1ccc2[nH]c(-c3cscn3)nc2c1` [THIABENDAZOLE], for which the Activity amounted to 0% in [1]; 6.26% in data set [2]; 13.39% in data set [3]; 70% in data set [4]; 8.39% in data set [5]; 3.22% in [6]. Moreover, the figures for the Activity in data set [7], in data set [11] and in data set [13] were 2.98%, 8.54% and 0%, respectively. Also, the Drug uptake in data set [8] was 0.83 mg/kg; in [9], 1.23 mg/kg; in data set [10] it was 0.7 mg/kg; in data set [12], 0.87 mg/kg.
